An excerpt weighted towards active compounds, which were near 2.1% of everything screened.
GRK2 inh – compounds blocking aptamer binding on GRK2 – biochemical, human GRK2, bead flow cytometry, HTS, primary screen; Beta-adrenergic receptor kinase 1 (Homo sapiens), P25098; inhibition of aptamer binding, % at 10 µM; FAM-aptamer displacement from GRK2; AID 488847, 2010; 330,000 tested, 0.59% active;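 active = inhibition of aptamer binding above 40%, roughly 3 SD of noise, on plates passing a quality check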;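 note: median bead fluorescence of bound FAM aptamer so fluorescent compounds give negative values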
Scp1 inh – Scp-1 phosphatase inhibitors, primary screen, biochemical, colorimetric, uHTS; inhibition, % at 20 µM; Carboxy-terminal domain RNA polymerase II polypeptide A small phosphatase 1 (Homo …; 340,000 tested, 0.88% active; Recombinant Scp1, phosphopeptide, malachite green phosphate absorbance; AID 493091, 2011;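 active = inhibition above about 50% at 20 µM, limit read from the data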;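 note: plate controls were DMSO wells with enzyme for no effect and wells lacking enzyme for full effect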
Target sequence (Q9GZU7 76-261 limits assumed): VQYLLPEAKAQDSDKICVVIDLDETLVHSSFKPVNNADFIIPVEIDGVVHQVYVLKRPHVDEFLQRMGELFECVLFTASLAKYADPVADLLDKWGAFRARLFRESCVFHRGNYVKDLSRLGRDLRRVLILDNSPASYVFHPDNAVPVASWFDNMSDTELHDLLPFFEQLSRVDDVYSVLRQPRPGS
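Test system: SCP-1 phosphatase catalytic domain, residues 76-261; measured by: colorimetric phosphate reagent with accelerator and stabiliser, absorbance at 630 nm; timing: enzyme reaction 45 min at room temperature, colour 5 min, stabilisation 30 min; also added: Phosphorylated 17-residue peptide substrate; compound dosing: one concentration, 20 µM, with 1.0% DMSO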
LMPTP block – LMPTP phosphatase inhibitors, primary screen, biochemical, fluorescence intensity, uHTS | recombinant LMPTP-A, OMFP fluorogenic substrate | 360,000 tested, 0.22% active | inhibition, % at 20 µM;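 active = compounds that cut the enzyme signal by at least half of the control window in the single-dose screen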;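 note: plate controls were DMSO wells with enzyme plus substrate for no effect and substrate without enzyme for full effect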
Target sequence (P24666 whole entry, looked up): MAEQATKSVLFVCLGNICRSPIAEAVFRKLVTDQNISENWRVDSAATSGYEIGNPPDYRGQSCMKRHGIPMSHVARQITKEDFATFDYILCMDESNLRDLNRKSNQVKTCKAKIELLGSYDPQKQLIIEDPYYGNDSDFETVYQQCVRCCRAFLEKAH
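Test system – LMPTP-A enzyme · Amount – LMPTP-A at 0.625 nM final in the reaction · Buffer or medium – Bis-Tris pH 6.0, DTT, detergent · Reagent – OMFP 400 µM · Doses – single 20 µM dose · Schedule – reaction 50 min, room temperature, dark · Detection – fluorescence intensity of OMFP turnover product · Evaluation – percent inhibition versus substrate-only and uninhibited controls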
STEP block – STEP phosphatase inhibitors, primary screen, biochemical, fluorescence intensity, uHTS. 360,000 tested, 0.25% active. recombinant STEP, OMFP fluorogenic substrate. inhibition, % at 20 µM;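 active = inhibition at 20 µM, scaled per plate between control wells, above about 37%, limit read from the data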;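 note: 0% = DMSO with enzyme and substrate and 100% = substrate only without enzyme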
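Assay system: isolated STEP enzyme / Timing: 20 min at room temperature, dark / Doses: 20 µM, 1% DMSO / Technique: fluorescence intensity, excitation 480 nm, emission 540 nm / Reagent: fluorogenic phosphatase substrate OMFP at 25 µM final / Measure: percent inhibition scaled to no-enzyme and uninhibited-enzyme controls, plate-pattern corrected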
DNMT1 inh – human DNMT1 methyltransferase inhibitors, primary screen, biochemical, molecular beacon, fluorescence, HinP1I cleavage, uHTS | 360,000 tested, 0.83% active | inhibition (reported as % activation of signal), % at 10 µM | DNA (cytosine-5)-methyltransferase 1 (Homo sapiens), P26358 | AID 588458, 2011; in the data active = inhibition above about 50%
SUMO1 PPI mod – modulators of SUMO1 protein-protein interactions, primary screen, biochemical, uHTS. SUMO1 binding to a labelled peptide, TR-FRET, 1 h. AID 602429, 2012. Small ubiquitin-related modifier 1 (Homo sapiens), P63165. 360,000 tested, 0.33% active. inhibition, % at 20 µM; in the data active = inhibition above about 37%
Target sequence (P63165 whole entry, looked up): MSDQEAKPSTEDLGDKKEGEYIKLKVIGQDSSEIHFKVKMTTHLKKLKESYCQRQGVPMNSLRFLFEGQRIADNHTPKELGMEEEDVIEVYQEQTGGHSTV
GRK2 inh confirm – GRK2 aptamer-displacing inhibitors, retest, confirmation, biochemical, cherry pick 1, bead flow cytometry; shares compounds with GRK2 inh; bead-bound GRK2, FAM-aptamer displacement; aptamer displacement, % at 10 µM; 2,000 tested, 4% active; AID 504451, 2011;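 active = aptamer displacement above 40%, near three times the noise of non-fluorescent compounds, on plates passing quality checks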;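 note: negative values mostly reflect intrinsic compound fluorescence rather than true enhancement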
Aptamer quench – counter-screen for GRK2 aptamer inhibitors: fluorescent aptamer quenchers | 110 tested, under 10 active | shares compounds with GRK2 inh | fluorescence change (kMESF span), kMESF (no concentration beside the values) | AID 504521 | Fluorescent RNA aptamer beads, quenching, flow cytometry; hits give high values;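 active = compounds whose bead fluorescence drops by more than 37 kMESF across the dose range, marking them as dye quenchers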
FAM quench CP1 – aptamer fluorescence quenching in GRK2 counter-screen | AID 504580 | fluorescence response (% of DMSO), % at 10 µM | shares compounds with GRK2 inh | 2,000 tested, under 10 active | Carboxyfluorescein RNA aptamer on beads, flow cytometry quenching; hits give low values;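 active = compounds that quench the bead-bound fluorescent RNA probe, cutting fluorescence to under half of the solvent control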;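 note: counterscreen run without GRK2 so only probe quenching by compound is measured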
Aptamer quench3 – fluorescence quenching of FAM-labeled RNA aptamer, dose response, artefact control for GRK2 aptamer inhibitor project, biochemical, flow cytometry, cherry pick 2. shares compounds with GRK2 inh. Streptavidin beads. change in fluorescence (kMESF span), kMESF (test concentration not listed). 25 tested, under 10 active. AID 504819, 2011;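 active = compounds quenching the bead-bound labeled aptamer, with fluorescence dropping by more than 37 kMESF over the dose range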
Scp-1 conf – Scp-1 phosphatase inhibitors, retest, confirmation, biochemical, colorimetric, single concentration. shares compounds with Scp1 inh. inhibition, % at 20 µM. recombinant SCP-1 catalytic domain, phosphate release, malachite green absorbance. 2,500 tested, 61% active;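 note: plate controls were DMSO with enzyme for no effect and buffer wells lacking enzyme for full effect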
Scp-1 MG ctr – colorimetric readout interference by compounds, confirmation, artefact control for Scp-1 inhibitor project, biochemical, single concentration | 2,500 tested, under 10 active | AID 540313, 2011 | apparent inhibition (interference), % at 20 µM | Colorimetric interference counterscreen, malachite green absorbance 630 nm | shares compounds with Scp1 inh;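 note: compounds added after enzyme reaction finished so only phosphate colour detection is probed; plate controls were DMSO wells with completed Scp-1 reaction for no effect and substrate wells lacking enzyme for full effect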
Scp-1 Tm shift – Scp-1 binding by thermal shift, confirmation, orthogonal assay for Scp-1 inhibitor project, biophysical, differential scanning fluorimetry | 1,500 tested, 25% active | thermal shift relative to vanadate control, % at 40 µM | shares compounds with Scp1 inh | Recombinant SCP1, Sypro Orange thermal shift Tm | AID 540329, 2011;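 active = substances whose mean melting-temperature shift, as a percentage of the reference inhibitor's shift, reaches about 5.3%, limit read from the data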;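 note: 0% = Tm of DMSO wells and 100% = Tm with sodium orthovanadate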
Starred values were filed as active, the others as inactive; x = not tested or not shown.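 Rule for the calls, unless noted: active = inhibition of at least 30% at 20 µM; inactive = the rest.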

SMILES | GRK2 inh | Scp1 inh | LMPTP block | STEP block | DNMT1 inh | SUMO1 PPI mod | GRK2 inh confirm | FAM quench CP1 | Scp-1 conf | Scp-1 MG ctr | Scp-1 Tm shift | others
O=C(O)c1cc(-c2ccc(/C=C3\NC(=O)N(c4ccccc4)C3=O)o2)ccc1Cl | 86* | 73* | -1 | 40* | 57* | 9 | 20 | 102 | 55* | -8 | 9.1*
O=C(N/N=C/c1cccnc1)c1cccc(NC(=O)c2ccc(Cl)cc2)c1 | 39 | 82* | 20 | 97* | -8 | 66* | -5 | 93 | 65* | -12 | 2
COc1ccccc1NC(=O)c1ccccc1NC(=O)c1ccccc1C(=O)O | 7 | -1 | 0 | 1 | 0 | 2 | x | x | x | x | x
O=C(NNc1ccccc1C(F)(F)F)c1sccc1Br | 99* | -8 | -1 | 2 | -1 | 8 | 1 | 95 | x | x | x
O=C(Nc1cc2c(cc1Cl)OCCCO2)c1ccco1 | 2 | 50 | 0 | 1 | 11 | -2 | x | x | -22 | -22 | x
O=C(N/N=C\c1cc([N+](=O)[O-])ccc1N1CCCC1)c1ccccn1 | 0 | -1 | 1 | 4 | 1 | -24 | x | x | x | x | x
CN(C)c1ccc(N=Nc2ccc(C(=O)O)cc2)cc1 | 54* | 47 | 8 | 23 | 33 | -39 | 2 | 102 | x | x | x
O=C(COC(=O)c1ccc(OC(F)(F)F)cc1)Nc1ncccn1 | 41* | 82* | -1 | -2 | 20 | 11 | 3 | 94 | 49* | -6 | -5
CCc1ccccc1NC(=O)CCS(=O)(=O)c1ccc(OC)cc1 | 53* | 55* | 0 | 9 | 45 | 14 | 27 | 99 | 48* | -13 | -7 | Aptamer quench=2.8;Aptamer quench3=0.3
O=C(Nc1cc2c(cc1Cl)OCCCO2)c1ccccc1 | 1 | -8 | -3 | 0 | -2 | 1 | x | x | x | x | x
COc1ccc(/C=N/Nc2ncc(Br)cn2)c(OC)c1 | 45* | 57* | 11 | 15 | 20 | -6 | 25 | 99 | 38* | 3 | -17
O=C(O)c1ccccc1-c1c2cc(I)c(=O)c(I)c-2oc2c(I)c(O)c(I)cc12 | 61* | 77* | 22 | -75 | 34 | 69* | 80* | 96 | 65* | -23 | 164* | Aptamer quench=8.8
COc1cc(S(=O)(=O)N2CCN(Cc3ccc4c(c3)OCO4)CC2)ccc1NC(C)=O | 0 | x | -1 | 0 | 48 | 2 | x | x | x | x | x
Cc1ccc(/C=C2\SC(=S)N(CC3CCCO3)C2=O)o1 (centres undefined) | 22 | 7 | 3 | 3 | -6 | -19 | x | x | x | x | x
COCCn1nnnc1C(c1ccccn1)N1CCN(c2cc(Cl)ccc2C)CC1 (centres undefined) | 97* | 0 | 2 | 0 | -6 | -3 | -1 | 102 | x | x | x
Cc1ccsc1C(=O)N1CCC(CO)(Cc2ccccc2)CC1 | 2 | 2 | 0 | 2 | -4 | -2 | x | x | x | x | x
O=S(=O)(c1ccc(F)cc1)N1CCCNCC1 | 0 | -4 | -3 | 1 | 6 | 5 | -13 | 104 | x | x | x
O=C(O)C1CCCCC1C(=O)Nc1cccc(Br)c1 (centres undefined) | 86* | 84* | 61* | 98* | 103* | 12 | 93* | 92 | 63* | -14 | -25 | Aptamer quench=0.2
Cc1cc(C(=O)O)ccc1-n1c(C)cc(C=C2C(=O)c3ccccc3C2=O)c1C | 2 | 6 | 4 | 6 | 10 | 0 | x | x | x | x | x
N#Cc1cnn2c(=O)[nH]cnc12 | x | x | 0 | 1 | 6 | 5 | x | x | x | x | x
COc1ccc(-n2nc(C(=O)NCC(=O)NCCN(C)C)c3ccccc3c2=O)cc1 | 23 | -10 | 0 | -2 | -1 | -19 | 3 | 93 | x | x | x
O=C(O)c1ccc(-n2c(-c3cc(-c4ccco4)[nH]n3)n[nH]c2=S)cc1 | 80* | 67* | -2 | 6 | 43 | 27 | 4 | 99 | 69* | -8 | -6
O=C(COC(=O)c1cccc(Cl)c1)Nc1cccc(S(=O)(=O)NC2=NCCC2)c1 | 0 | -2 | 0 | -2 | 5 | -2 | 0 | 94 | x | x | x
Cc1ccc(NC(=O)CS(=O)CC(=O)Nc2ccc(N3CCOCC3)cc2)cc1Cl (centres undefined) | 70* | 97* | 2 | 22 | -3 | 1 | -4 | 91 | 70* | -20 | 2
Cc1ccccc1C(=O)N(C)[C@H]1C[C@H]2c3[nH]c4ccccc4c3CCN2C(=O)[C@H]1[C@H](C)O | x | x | 0 | 1 | 1 | -2 | x | x | x | x | x
